Test results as given in ChEMBL document CHEMBL4513216, “Probing the Open Global Health Chemical Diversity Library for Multistage-Active Starting Points for Next-Generation Antimalarials” (ACS Infect Dis, 2020).

Assay: Toxicity liver stage against HepG2, at 10uM
Type: cell-based
Design: test concentration 10 uM, cell line HepG2-A16-CD81EGFP
Settings: human, HepG2-A16-CD81EGFP cells; read-out: INHIBITION
Procedure, shortened: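 Uninfected HepG2-A16-CD81EGFP cells, 3 × 10^3 per well, 1536-well, plated on prespotted compound at 10 μM final, parasite-free screening media added to match infected plates; puromycin 10 μM positive, DMSO 0.5% negative; run in parallel with 48 h PbLuc assay at 37 °C, 5% CO2; viability by CellTiter-Glo luminescence, normalized to controls.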
`CNc1nc(CNC(=O)Nc2ccc(OC)cc2C)cs1` gave a cytotoxicity at 10 µM of -8.17%.
`Cc1cnc(N2CC[C@H]3[C@H](C[C@@H](CN(C)C)N3C)C2)nc1` gave a cytotoxicity at 10 µM of 5.71%.
For `CC(C1CCN(Cc2c(Cl)cncc2Cl)CC1)N1CCOCC1` (stereo unspecified), the cytotoxicity at 10 µM was -8.68%.
Work on `CCOc1ncnc2c1CCN(C(=O)NCc1cccnc1)CC2` yielded a cytotoxicity at 10 µM of -127%.
`COc1ccc(Cn2cc(C(=O)N(C)Cc3ccon3)nn2)cc1` showed a cytotoxicity at 10 µM of 5.61%.
`Cc1ccccc1CNC(=O)Cn1ncc2c1c(C)nn2C` gave a cytotoxicity at 10 µM of 9.71%.
With `Cc1ccoc1C(=O)N1CCCC2(CCCN2S(C)(=O)=O)C1` (stereo unspecified) the cytotoxicity at 10 µM was -143%.
Compound `Cc1cc(C)n(CC(C)Nc2ncnc3c2CCNC3)n1` (stereo unspecified) has a cytotoxicity at 10 µM of 3.37%.
Compound `CC(=O)N[C@@H]1CN(C(=O)Cc2coc3cc(C)ccc23)C[C@H]1O` has a cytotoxicity at 10 µM of 5.84%.
`CCOC(=O)C1CCN(C(=O)c2cnn(-c3ccccc3F)c2N)CC1` showed a cytotoxicity at 10 µM of 4.47%.
Compound `CCN(CC)CC1CN(Cc2ccc(C)s2)Cc2nccn2C1` (stereo unspecified) has a cytotoxicity at 10 µM of 2.32%.
In the case of `COCCN(C)c1ccc(NCc2cccnc2)nc1`, the cytotoxicity at 10 µM is reported as -9.9%.
For `CCOC(=O)c1coc(N2CCN(Cc3cc(C)cc(C)c3)C(=O)C2)n1`, the cytotoxicity at 10 µM was 4.24%.
`Cc1cc(C)n(CC2CCCN2CC(=O)NC2CCOCC2)n1` (stereo unspecified) showed a cytotoxicity at 10 µM of -5.23%.
In the case of `c1ccc2sc(N3CCCC(Cn4cncn4)C3)nc2c1` (stereo unspecified), the cytotoxicity at 10 µM is reported as -40.1%.
`CO[C@H]1CN(S(=O)(=O)c2ccc(F)cc2)C[C@@]12CCCO2` showed a cytotoxicity at 10 µM of 13.2%.
With `CN(C)S(=O)(=O)NCC(Cc1cccc(F)c1)N1CCNC1=O` (stereo unspecified) the cytotoxicity at 10 µM was -3.55%.
`O=C(NCCN1CCOCC1)C(OC1CCCC1)c1ccccc1` (stereo unspecified) gave a cytotoxicity at 10 µM of -2.99%.
Compound `CCC(=O)Nc1cccc(OCC(=O)N(C)Cc2nc(C)c[nH]2)c1` has a cytotoxicity at 10 µM of -4.54%.
`Cc1csc(N2CCCN(C(=O)c3occc3C)CC2)n1` gave a cytotoxicity at 10 µM of -13.8%.
In the case of `CCCC(=O)N1CCC2(CC1)CC(NC(C)=O)c1ccccc1O2` (stereo unspecified), the cytotoxicity at 10 µM is reported as 5.08%.
`O=C(c1cccc(Cl)c1F)N1CCOC2(CNCCOC2)C1` (stereo unspecified) gave a cytotoxicity at 10 µM of -2.06%.
Compound `O=S(=O)(NCCc1cn2ccccc2n1)N1CCOCC1` has a cytotoxicity at 10 µM of -3.98%.
`COCCNC(=O)C[C@@H]1COC[C@H]2CN(C(=O)COC)C[C@@H]12` gave a cytotoxicity at 10 µM of -96.5%.
In the case of `CC(=O)NC1CCCN(C(=O)Nc2cccnc2-n2cccn2)C1` (stereo unspecified), the cytotoxicity at 10 µM is reported as -15.3%.
For `O=C(NCCn1nc2ccccn2c1=O)c1cccc2[nH]ncc12`, the cytotoxicity at 10 µM was -0.472%.
Compound `Cc1cccc(COc2ccc(C(C)NC(=O)CNC(N)=O)cc2)c1` (stereo unspecified) has a cytotoxicity at 10 µM of -20.9%.
`O=C(CCC1CCCCC1)NS(=O)(=O)CC1CC1` showed a cytotoxicity at 10 µM of -9.69%.
In the case of `CCC1CCCCN1S(=O)(=O)c1c(C)noc1C` (stereo unspecified), the cytotoxicity at 10 µM is reported as -9.35%.
Work on `CC(=O)c1ccc(F)cc1-c1cc(NCCO)nc2[nH]ccc12` yielded a cytotoxicity at 10 µM of -5.72%.
`CC(=O)c1cccc(OCCCC(=O)N(C)Cc2cccc(O)c2)c1` gave a cytotoxicity at 10 µM of -4.58%.
Work on `Cc1nc(NC2CCCC2)cc(C2CCN2C(=O)c2ccccn2)n1` (stereo unspecified) yielded a cytotoxicity at 10 µM of -4.39%.
`CC(c1ccc(F)cc1)N1CCN(Cc2nccn2C)CC1` (stereo unspecified) showed a cytotoxicity at 10 µM of -25.7%.
Compound `Cc1nc2cc(=O)[nH]n2c(C)c1CC(=O)Nc1ccc2ccccc2n1` has a cytotoxicity at 10 µM of -4.15%.
Compound `CC(C)CCC(=O)NC(C#N)CC(C)C` (stereo unspecified) has a cytotoxicity at 10 µM of 2.53%.
With `CS(=O)(=O)C1(C(=O)NC2CCc3nccn3C2)CCCC1` (stereo unspecified) the cytotoxicity at 10 µM was -14%.
With `O=C1CSC(c2cccnc2)c2c(n(C3CCOCC3)[nH]c2=O)N1` (stereo unspecified) the cytotoxicity at 10 µM was -7.95%.
`CCn1cc(C(=O)N2CCCC3(CCC(=O)N(CCC(C)C)C3)C2)cn1` (stereo unspecified) showed a cytotoxicity at 10 µM of -1.19%.
Work on `O=C(NCCN1CCCCC1)c1nc(-c2cccc3[nH]ccc23)no1` yielded a cytotoxicity at 10 µM of 0.142%.
`COCCNc1nc(NCCc2ccccc2)nc2nccnc12` gave a cytotoxicity at 10 µM of 9.97%.
Work on `Cc1ccn2c(F)c(C(=O)N3CCC4(CCCN(C)C4=O)C3)nc2c1` (stereo unspecified) yielded a cytotoxicity at 10 µM of 2.51%.
For `CC(C)CCC(=O)N1CCN(c2ncnc3nc(N)ccc23)CC1`, the cytotoxicity at 10 µM was 8.32%.
`CC(=O)c1cc(CN2C[C@@H](CN3CCCC3)[C@@H](CO)C2)n(C)c1` gave a cytotoxicity at 10 µM of 4.92%.
`COc1cc2c(cc1CNC(=O)C(C)n1ccnc1C(C)C)OCCO2` (stereo unspecified) showed a cytotoxicity at 10 µM of -1.3%.
Work on `Cc1cccc(C(=O)N2C[C@@H]3C(CC(=O)Nc4cccnc4)[C@@H]3C2)n1` (stereo partly specified) yielded a cytotoxicity at 10 µM of -0.39%.
In the case of `c1ccc(CN2CCOC[C@H]2c2nc(-c3ccncc3)c[nH]2)nc1`, the cytotoxicity at 10 µM is reported as -0.501%.
In the case of `CC(C)(C)n1nnnc1CN(Cc1ccccc1)Cc1ccc(Cl)cc1`, the cytotoxicity at 10 µM is reported as 28.8%.
`O=C(O)[C@]12CN(CC3CCC3)C[C@H]1CN(c1cnccn1)C2` showed a cytotoxicity at 10 µM of 8.16%.
Work on `CCc1cnc(N2C[C@@H]3[C@@H](C(=O)N(C)C)CCS(=O)(=O)[C@@H]3C2)nc1` yielded a cytotoxicity at 10 µM of -108%.
In the case of `CCn1cc(CN2CCCCC2CCn2ccnc2C)cc1C#N` (stereo unspecified), the cytotoxicity at 10 µM is reported as -3.09%.
With `CC(C)Oc1cccc(CNC(=O)NC2(CO)CCCC2)c1` the cytotoxicity at 10 µM was -57.1%.
With `CN1CCC(N2CCCC(C(=O)N3Cc4ccccc4C3)C2)CC1` (stereo unspecified) the cytotoxicity at 10 µM was 5.19%.
`COc1cccc(OCC(=O)NS(=O)(=O)c2cc(F)ccc2F)c1` showed a cytotoxicity at 10 µM of 7.53%.
With `Cc1csc(C(=O)N2CCC(O)(CN3CCc4ccccc4C3)C2)c1` (stereo unspecified) the cytotoxicity at 10 µM was -1.22%.
With `O=C(NCCCn1cncn1)N1CCC(N2CCCCC2)CC1` the cytotoxicity at 10 µM was -7.01%.
For `CCN(CCn1cccn1)Cc1nc(-c2ccc(C)o2)oc1C`, the cytotoxicity at 10 µM was -4.7%.
`O=C(CSc1nc2n[nH]cc2c(=O)n1-c1ccccc1)N1CCOCC1` gave a cytotoxicity at 10 µM of -8.21%.
With `O=C(c1ccc(Cl)cc1)N1CCC(N2CCNC2=O)CC1` the cytotoxicity at 10 µM was 12.6%.
In the case of `Cc1cnc(N2CC3(CCN(Cc4cccnc4)C3)C2)nc1`, the cytotoxicity at 10 µM is reported as -2.36%.
For `CNC(=O)C1CCC(NC(=O)c2cc(C3CC3)n(C(C)(C)C)n2)CC1` (stereo unspecified), the cytotoxicity at 10 µM was 4.74%.
Compound `Cc1cc(C(=O)NCCN2CCCCC2C)nn1C(C)(C)C` (stereo unspecified) has a cytotoxicity at 10 µM of 1.57%.
For `CCN(Cc1nccs1)Cc1cc(Cl)ccc1OC`, the cytotoxicity at 10 µM was -1.06%.
Work on `CCOCC1CC2(CCN(C(=O)C3CC=CC3)CC2)CO1` (stereo unspecified) yielded a cytotoxicity at 10 µM of 1.5%.
With `Cc1cnn(CC2CCCN2Cc2nnc(-c3ccccc3)o2)c1` (stereo unspecified) the cytotoxicity at 10 µM was -9.86%.
For `Cc1cccc(C(=O)N2CCn3cc(CNC(=O)CC4CC4)nc3C2)n1`, the cytotoxicity at 10 µM was -78.4%.
For `CNS(=O)(=O)c1ccc(C(=O)N2CCCC2Cc2ccccc2)o1` (stereo unspecified), the cytotoxicity at 10 µM was -8.53%.
In the case of `Cc1cc2nc(SCC(=O)NC(C)C)n(Cc3ccco3)c(O)c-2n1`, the cytotoxicity at 10 µM is reported as 10.5%.
`Cn1ncc(N2CCC(CNC(=O)[C@@H](N)C3CCCCC3)CC2)cc1=O` showed a cytotoxicity at 10 µM of 12.7%.
For `Cn1cc(Cl)c(C(=O)N2CCC(N3CCc4ccccc4C3)CC2)n1`, the cytotoxicity at 10 µM was -2.27%.
In the case of `Cn1ccnc1C(O)c1ccccc1N1CCN(Cc2ccsc2)CC1` (stereo unspecified), the cytotoxicity at 10 µM is reported as 3.19%.
With `CC(=O)N1CCC(c2nnc3ccc(C(=O)NCC(C)C)cn23)C1` (stereo unspecified) the cytotoxicity at 10 µM was -108%.
Work on `CC(C)c1nnc2n1CCN(CCCS(=O)(=O)c1ccccc1)C2` yielded a cytotoxicity at 10 µM of -12.3%.
Compound `CC(C)N1CC(C(=O)NC(C)(C)CNC(=O)OC(C)(C)C)CC1=O` (stereo unspecified) has a cytotoxicity at 10 µM of -9.96%.
`O=C(C1CCCC1)N1C[C@@H]2CCN(c3cccnc3)C[C@@H]2C1` showed a cytotoxicity at 10 µM of -78.4%.
In the case of `CNC(=O)C1CN(C)CCN1c1nc(C)cc(C)n1` (stereo unspecified), the cytotoxicity at 10 µM is reported as 15.3%.
Work on `Cc1cs/c(=N/C(=O)c2csc(NCC(C)C)n2)[nH]1` yielded a cytotoxicity at 10 µM of 22.9%.
Work on `COc1coc(C(=O)Nc2nc(-c3cccnc3)cs2)cc1=O` yielded a cytotoxicity at 10 µM of 2.66%.
With `CCOc1cc(C(=O)N2CCCC(c3noc(C)n3)C2)ccn1` (stereo unspecified) the cytotoxicity at 10 µM was -4.49%.
Compound `CCn1cnnc1CNC(=O)NCC(C(C)C)N1CCC(C)CC1` (stereo unspecified) has a cytotoxicity at 10 µM of -4.65%.
With `OCC1(Cc2ccccc2F)CCCN(c2ccc3ccccc3n2)C1` (stereo unspecified) the cytotoxicity at 10 µM was 22.7%.
With `COCCN(Cc1ccccc1)C(=O)c1cnn(C)c1C` the cytotoxicity at 10 µM was -144%.
